Tm and folding enthalpy data for 36 sequences are collected here from the array DNA melting data of Ke et al. (doi:10.1101/2024.01.08.574731).

A short description of data set [1]: melting temperature; fluorescence melt of hairpins on a sequencing array, two-state fit, raised by 9.35 °C to match UV melts. As to conditions: sodium 0.088 M. In a few lines:
(§1)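 Library hairpins on a sequenced MiSeq flow cell carried annealed Cy3 and quencher oligos, and their Cy3 fluorescence was imaged in 50 mM Na-HEPES pH 8.0 with 25 mM NaCl, in 2.5 °C steps up to 60 °C. Signals were normalised to Cy3 before quenching and to control constructs. Melting temperature and folding enthalpy were obtained from bootstrapped two-state fits, combined by inverse-variance weighting across four replicates, and the fitted temperatures were then raised by 9.35 °C to match UV melts.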

The nature of data set [2]: folding enthalpy; higher = less favourable; fluorescence melt of hairpins on a sequencing array, two-state fit. As to conditions: sodium 0.088 M. A digest of the protocol:
as §1

As to GCATTCGGAAACGGATGC ((((.((....)).)))), in data set [1], the Tm was determined as 54 °C. The folding enthalpy in data set [2] was -36.9 kcal/mol.

Turning to GGATCCGAAAGGAGATCC ((((((....)))..))), the Tm in data set [1] amounted to 44.8 °C. For the same sequence, the folding enthalpy in data set [2] was -24 kcal/mol.

With GCGTTAGTACGC ((((....)))), in data set [1], the Tm was 51.1 °C. Besides, the folding enthalpy in data set [2] was -19.8 kcal/mol.

As to GCAGAGAAATCTGC (((((....))))), the Tm in data set [1] was 50.6 °C. Further, the folding enthalpy in data set [2] was -23.1 kcal/mol.

On to GCCTAACCGAAAGGTGGC (((..(((....)))))), for which the Tm in data set [1] stood at 53.2 °C. In addition, the folding enthalpy in data set [2] was -23.2 kcal/mol.

With GATCACCTCAGTGATC ((((((....)))))), in data set [1], the Tm is 59.6 °C. Further, in data set [2], the folding enthalpy was -42.3 kcal/mol.

Turning to GAGTCACGAAAGTGCCTC (((.(((....))).))), the Tm in data set [1] amounted to 50 °C. In data set [2], the folding enthalpy is -23.5 kcal/mol.

Consider GCAGGGCGAAAGCCACGC ((..(((....)))..)), for which the Tm in data set [1] amounted to 52.2 °C. In data set [2], the folding enthalpy was -15.2 kcal/mol.

Turning to GATCATGCTGATGATC ((((((....)))))), in data set [1], the Tm is 47.3 °C. In addition, the folding enthalpy in data set [2] is -38.5 kcal/mol.

Consider GCACCGGGAAACCGACGC ((..(((....)))..)), for which, in data set [1], the Tm came out at 38 °C. The folding enthalpy in data set [2] was -24.1 kcal/mol.

GCCAAGCGAAAGCTCTGC ((..(((....)))..)): in data set [1], the Tm came out at 31.2 °C. Besides, the folding enthalpy in data set [2] is -11.4 kcal/mol.

For the sequence GCGACGGGAAACCGTCAC (.(((((....))))).), the Tm in data set [1] turned out to be 48.7 °C. Besides, in data set [2], the folding enthalpy is -13 kcal/mol.

Turning to GACCACGAAAGTGCGGTC ((((((....)))..))), the Tm in data set [1] worked out at 43.2 °C. In data set [2], the folding enthalpy is -19.3 kcal/mol.

As for GCATCAGCGAAAGCTTGC (((..(((....)))))), the Tm in data set [1] came out at 41.3 °C. The folding enthalpy in data set [2] is -13.2 kcal/mol.

For the sequence GCTCGCGAAAGCGAAGC ((((((....))).))), in data set [1], the Tm turned out to be 65.3 °C. Also, the folding enthalpy in data set [2] is -17.6 kcal/mol.

As for GTTTGCGAAAGCAAGAAC ((((((....)))..))), the Tm in data set [1] was 36.7 °C. In data set [2], the folding enthalpy was -10 kcal/mol.

As for GAGTAACGAAAGTTTCTC (((.(((....))).))), in data set [1], the Tm amounted to 40.3 °C. Besides, the folding enthalpy in data set [2] is -30.1 kcal/mol.

Regarding GACGCCGGAAACGACGCC (.((.((....)).)).), in data set [1], the Tm came to 39.7 °C. For the same sequence, in data set [2], the folding enthalpy was -21.7 kcal/mol.

For the sequence GTGAAATCGAAAGATCAC (((..(((....)))))), the Tm in data set [1] is 32.8 °C. For the same sequence, the folding enthalpy in data set [2] was -17 kcal/mol.

With GGCAACGGAAACGTCACC ((..(((....)))..)), in data set [1], the Tm amounted to 26 °C. Moreover, in data set [2], the folding enthalpy was -13.9 kcal/mol.

In the case of GAGAGCCGAAAGGCCTC (((.(((....)))))), the Tm in data set [1] came out at 55.3 °C. In data set [2], the folding enthalpy was -15.6 kcal/mol.

As to GGCTGGGGAAACCCAGTC (.(((((....))))).), in data set [1], the Tm came to 55.8 °C. The folding enthalpy in data set [2] was -41.6 kcal/mol.

GTTACCCCGAAAGGGAAC (((..(((....)))))): the Tm in data set [1] was 32.9 °C. In data set [2], the folding enthalpy was -16.5 kcal/mol.

Consider GGTGCTGGAAACAGCATC (.(((((....))))).), for which, in data set [1], the Tm worked out at 54.1 °C. Besides, in data set [2], the folding enthalpy was -30.3 kcal/mol.

With GCCAGAGGAAACTCCGGC (((.(((....))).))), in data set [1], the Tm was found to be 45.6 °C. Also, the folding enthalpy in data set [2] was -24.4 kcal/mol.

Regarding GGGCTAGGAAACTGGCTC (.((.((....)).)).), the Tm in data set [1] was 40.9 °C. For the same sequence, the folding enthalpy in data set [2] was -20.4 kcal/mol.

Regarding GATCGAAGGTTCGATC ((((((....)))))), the Tm in data set [1] amounted to 52.1 °C. Besides, the folding enthalpy in data set [2] was -31.2 kcal/mol.

In the case of GAATACGGAAACGTGTTC (((.(((....))).))), the Tm in data set [1] was 47.1 °C. Further, the folding enthalpy in data set [2] is -33.2 kcal/mol.

As to GCAGGCGGAAACACCCGC ((.((.(....).)).)), the Tm in data set [1] worked out at 36.1 °C. In addition, in data set [2], the folding enthalpy is -12.6 kcal/mol.

In the case of GGAGATCGAAAGATTTCC (((.(((....))).))), the Tm in data set [1] was found to be 46.5 °C. Besides, the folding enthalpy in data set [2] was -33 kcal/mol.

Take GGCCATCGAAAGATGCC (((.(((....)))))): the Tm in data set [1] was determined as 54.9 °C. Also, in data set [2], the folding enthalpy is -19.8 kcal/mol.

For the sequence CGCATCCGGAAACGGGCG (((..(((....)))))), the Tm in data set [1] was determined as 46.9 °C. The folding enthalpy in data set [2] was -26.7 kcal/mol.

As for GACGTTGGAAACAACATC ((.((((....)))).)), the Tm in data set [1] was determined as 32.4 °C. In data set [2], the folding enthalpy is -16.8 kcal/mol.

For the sequence GCTACCGAAAGGTAGAGC ((((((....)))..))), the Tm in data set [1] turned out to be 53.7 °C. Further, the folding enthalpy in data set [2] was -19.1 kcal/mol.

On to GGATTACCGAAAGGTTCC (((..(((....)))))), for which the Tm in data set [1] was 30.8 °C. In addition, the folding enthalpy in data set [2] is -13.5 kcal/mol.

Consider GCGTTGCGAAAGCACTGC ((..(((....)))..)), for which the Tm in data set [1] was 46.1 °C. Further, the folding enthalpy in data set [2] is -18.2 kcal/mol.
